The text below walks through data of ChEMBL document CHEMBL1138063, “Imidazole-dioxolane compounds as isozyme-selective heme oxygenase inhibitors” (J Med Chem, 2006).

The target in experiment [1] is Cytochrome P450 2E1 (Rattus norvegicus, UniProt P05182). Put plainly: Inhibition of rat liver CYP2E1. In kind it is ADME, tissue-based. In short, it runs like this: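 Rat liver microsomal CYP2E1 activity was read as p-nitrophenol hydroxylation, by spectrophotometric measurement of 4-nitrocatechol. Activity at several inhibitor concentrations (HCl salts) was expressed as percent of control. IC50 came from a nonlinear sigmoidal dose-response fit of each of two or three replicate curves.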
Sequence of Cytochrome P450 2E1 (P05182 whole entry): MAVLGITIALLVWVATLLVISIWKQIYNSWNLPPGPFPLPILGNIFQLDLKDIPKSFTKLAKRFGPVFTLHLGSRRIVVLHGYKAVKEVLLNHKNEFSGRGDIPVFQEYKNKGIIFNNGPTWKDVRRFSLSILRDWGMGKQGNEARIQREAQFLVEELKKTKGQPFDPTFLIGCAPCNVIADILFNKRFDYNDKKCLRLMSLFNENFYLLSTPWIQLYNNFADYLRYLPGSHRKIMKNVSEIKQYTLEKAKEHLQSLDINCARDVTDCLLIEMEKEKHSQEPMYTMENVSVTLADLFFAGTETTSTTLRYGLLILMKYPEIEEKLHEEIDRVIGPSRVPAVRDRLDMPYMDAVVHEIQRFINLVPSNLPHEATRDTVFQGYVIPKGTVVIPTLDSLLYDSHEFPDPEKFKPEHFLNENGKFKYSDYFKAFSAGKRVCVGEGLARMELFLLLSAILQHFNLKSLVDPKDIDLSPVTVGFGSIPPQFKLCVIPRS

Experiment [2] deals with Nitric oxide synthase 1 (Rattus norvegicus, UniProt P29476). Nature of the experiment: Inhibition of rat brain nNOS. In short, it runs like this: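 nNOS in rat brain cytosolic fraction, read as conversion of 14C-L-arginine to 14C-L-citrulline. Activity at several inhibitor concentrations was expressed as % of the uninhibited control. IC50 came from a nonlinear sigmoidal dose–response fit, with two or three replicate curves per compound.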
Sequence of Nitric oxide synthase 1 (P29476 whole entry): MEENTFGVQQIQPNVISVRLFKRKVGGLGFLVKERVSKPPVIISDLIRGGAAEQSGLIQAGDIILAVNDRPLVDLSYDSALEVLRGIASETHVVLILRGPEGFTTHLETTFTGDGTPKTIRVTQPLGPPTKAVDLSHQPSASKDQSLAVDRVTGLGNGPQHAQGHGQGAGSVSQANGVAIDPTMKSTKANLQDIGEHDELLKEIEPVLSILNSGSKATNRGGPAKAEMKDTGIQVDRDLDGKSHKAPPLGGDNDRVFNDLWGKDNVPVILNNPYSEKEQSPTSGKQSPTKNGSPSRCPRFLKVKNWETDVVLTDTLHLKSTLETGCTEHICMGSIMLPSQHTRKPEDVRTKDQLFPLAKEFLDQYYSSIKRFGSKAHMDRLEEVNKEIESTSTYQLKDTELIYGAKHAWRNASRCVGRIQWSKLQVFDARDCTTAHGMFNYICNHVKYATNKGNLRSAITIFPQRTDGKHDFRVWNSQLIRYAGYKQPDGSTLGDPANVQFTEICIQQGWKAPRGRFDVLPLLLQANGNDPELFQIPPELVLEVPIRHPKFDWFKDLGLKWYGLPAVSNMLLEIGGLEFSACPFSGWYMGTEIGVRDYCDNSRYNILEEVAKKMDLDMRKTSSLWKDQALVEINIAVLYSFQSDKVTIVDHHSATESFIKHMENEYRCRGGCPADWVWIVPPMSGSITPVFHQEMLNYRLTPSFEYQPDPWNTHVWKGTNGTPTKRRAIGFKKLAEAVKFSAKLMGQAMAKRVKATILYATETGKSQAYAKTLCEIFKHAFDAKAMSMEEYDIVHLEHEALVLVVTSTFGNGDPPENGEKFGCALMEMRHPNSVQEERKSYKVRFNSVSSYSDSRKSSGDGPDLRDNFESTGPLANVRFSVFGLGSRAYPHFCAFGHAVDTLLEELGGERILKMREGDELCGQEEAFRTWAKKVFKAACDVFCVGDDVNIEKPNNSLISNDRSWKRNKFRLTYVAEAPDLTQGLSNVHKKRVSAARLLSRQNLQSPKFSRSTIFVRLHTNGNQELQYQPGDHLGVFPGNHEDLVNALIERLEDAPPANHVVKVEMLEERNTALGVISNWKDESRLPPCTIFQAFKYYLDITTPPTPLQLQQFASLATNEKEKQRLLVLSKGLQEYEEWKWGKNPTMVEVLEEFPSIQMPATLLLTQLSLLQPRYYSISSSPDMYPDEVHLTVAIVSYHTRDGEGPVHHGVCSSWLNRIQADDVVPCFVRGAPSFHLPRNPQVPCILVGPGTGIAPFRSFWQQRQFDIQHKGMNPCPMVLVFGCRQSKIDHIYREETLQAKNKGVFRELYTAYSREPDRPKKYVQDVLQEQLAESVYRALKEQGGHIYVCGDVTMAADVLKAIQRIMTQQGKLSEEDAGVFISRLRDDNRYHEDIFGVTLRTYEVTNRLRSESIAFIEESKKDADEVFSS

A short description of experiment [3]: Inhibition of rat liver CYP3A1/3A2. In kind it is ADME, tissue-based. Put shortly:
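CYP3A1/3A2 in rat liver microsomes, measured as erythromycin N-demethylase activity by spectrophotometric formaldehyde determination. Remaining activity was taken as % of control across inhibitor concentrations. IC50 came from a sigmoidal nonlinear regression, with two or three replicate curves.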

The target of experiment [4] is T1, Heme oxygenase 2 (Rattus norvegicus, UniProt P23711).
T1 sequence (P23711 whole entry): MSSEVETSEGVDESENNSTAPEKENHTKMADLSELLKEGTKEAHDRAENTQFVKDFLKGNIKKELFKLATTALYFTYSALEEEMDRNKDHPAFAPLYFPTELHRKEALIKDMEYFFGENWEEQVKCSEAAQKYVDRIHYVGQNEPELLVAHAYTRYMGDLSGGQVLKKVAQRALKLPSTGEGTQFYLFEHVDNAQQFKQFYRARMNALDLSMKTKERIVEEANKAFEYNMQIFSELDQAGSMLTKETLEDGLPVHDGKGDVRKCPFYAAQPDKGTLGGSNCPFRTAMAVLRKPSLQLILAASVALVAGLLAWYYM
Nature of the experiment: Inhibition of rat liver HO2. Put shortly: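 HO-2 source: rat liver microsomes. Heme was presented as methemalbumin (50 µM) with 1 mg/mL protein in 100 mM phosphate pH 7.4. Compound (HCl salt) was preincubated 10 min at 37 °C, then NADPH (1 mM final) was added for 15 min at 37 °C. CO was measured by GC, minus no-NADPH blanks. IC50 from sigmoidal fits of replicate curves.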

Experiment [5] concerns the target T2, Heme oxygenase 1 (Homo sapiens, UniProt P09601).
T2 sequence (P09601 whole entry): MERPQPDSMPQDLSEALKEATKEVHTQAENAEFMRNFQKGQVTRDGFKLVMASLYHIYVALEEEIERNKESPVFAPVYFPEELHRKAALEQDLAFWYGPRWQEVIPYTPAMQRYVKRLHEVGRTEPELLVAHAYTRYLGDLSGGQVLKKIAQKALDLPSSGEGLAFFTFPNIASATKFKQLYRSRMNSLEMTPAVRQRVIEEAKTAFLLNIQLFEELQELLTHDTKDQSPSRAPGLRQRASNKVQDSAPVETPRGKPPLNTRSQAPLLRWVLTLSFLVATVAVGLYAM
Put plainly: Inhibition of human spleen HO1. Put shortly: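 HO-1 in human spleen microsomes. Heme was given as 50 µM methemalbumin in 100 mM phosphate buffer (pH 7.4) with 1 mg/mL protein. Inhibitor (0.1–100 µM final) was preincubated 10 min at 37 °C, then 1 mM NADPH was added for 15 min at 37 °C. Blanks lacking NADPH were subtracted. Reactions were stopped on dry ice and CO was measured by GC. IC50 came from sigmoidal fits of % control, from 2–3 replicate curves.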

In experiment [6] the target is T1, Heme oxygenase 2. Put plainly: Inhibition of Sprague-Dawley rat brain HO2. In short, it runs like this:
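HO-2 source: Sprague-Dawley rat brain microsomes prepared by differential centrifugation. Compound (HCl salt) at 0.1–100 µM final was preincubated 10 min at 37 °C with 50 µM methemalbumin and 1 mg/mL protein in 100 mM phosphate pH 7.4. NADPH (1 mM final) was added and the mix incubated 15 min at 37 °C, then frozen on dry ice. CO was measured by GC, minus no-NADPH blanks. IC50 from sigmoidal fits, 2–3 replicate curves.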

For experiment [7], the target named is Soluble guanylate cyclase (Rattus norvegicus). Put plainly: Inhibition of rat lung sGC.

By IC50 is commonly meant the concentration needed to halve the response being measured. Lower therefore signals greater potency in that assay.

As for `C[C@@H]1CO[C@@](CCc2ccc(Cl)cc2)(Cn2ccnc2)O1`, the IC50 in experiment [1] was 3.6 µM; in experiment [2] it was 362 µM; in experiment [3] it was 3.2 µM; in experiment [4], 532 µM; in experiment [5], 1.5 µM.

Turning to `Clc1ccc(CCC2(Cn3ccnc3)OCCO2)cc1`, the IC50 in experiment [6] is more than 100 µM; in experiment [1] it was 5 µM; in experiment [2], 182 µM; in experiment [7], more than 1000 µM.

In the case of `C[C@H]1CO[C@](CCc2ccc(Cl)cc2)(Cn2ccnc2)O1`, the IC50 in experiment [6] was more than 100 µM; in experiment [1] it was 20 µM; in experiment [2] it was more than 500 µM; in experiment [3], 10 µM.

Turning to `C[C@@H]1CO[C@](CCc2ccc(Cl)cc2)(Cn2ccnc2)O1`, the 50% inhibitory concentration (IC50) was more than 100 µM in experiment [6], 30 µM in experiment [1], more than 500 µM in experiment [2] and 7 µM in experiment [3].

On to `Clc1ccc(CCC2(Cn3ccnc3)SCCS2)cc1`, for which the results for the IC50 in experiment [2] and in experiment [3] were 34 µM and 5.9 µM, respectively.

Take `C[C@H]1CO[C@@](CCc2ccc(Cl)cc2)(Cn2ccnc2)O1`: the IC50 in experiment [1] is 6 µM; in experiment [2] it was 773 µM; in experiment [3], 8 µM.
